Assay results: article PMC7970580 (ACS Omega, 2021)
Like-named read-outs stand apart in the source and are kept apart here.

Experiments:
Type in all cases: cell-based
SKMEL-28 = assay: MTT antiproliferative assay, melanoma SKMEL-28 cells; settings: read-out: IC50 values, SKMEL-28
In short: (§1)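 ATCC-sourced cancer cells were seeded in RPMI 1640 at 20 000 cells/mL and left 24 h to adhere. Serial dilutions of test compound ([…], in DMSO) were added, then incubated 72 h. MTT (5 mg/mL in PBS) was added for 4 h. Medium was removed, formazan dissolved in DMSO and read at 570 nm. IC50 came from linear regression of the dose–response curve; three runs, mean ± SD.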

HeLa = assay: MTT antiproliferative assay, cervical HeLa cells; settings: Homo sapiens, 72 h, read-out: IC50 values, HeLa
In short: as §1

NCIH 460 = assay: MTT antiproliferative assay, large-cell lung NCIH 460 cells; settings: Homo sapiens, NCI-H460, 72 h, read-out: IC50 values, N CIH 460
In short: as §1

U937 = assay: MTT antiproliferative assay, leukemia U937 cells; settings: Homo sapiens, U-937, 72 h, read-out: IC50 values, U937
In short: as §1

RKOP 27 = assay: MTT antiproliferative assay, colon RKOP 27 cells; settings: RKOp27, 72 h, read-out: IC50 values, RKOP 27
In short: as §1

IC50 (SKMEL-28; Homo sapiens, SK-MEL-28, 72 h) | IC50 (HeLa) | IC50 (U937) | IC50 (SKMEL-28; MTT, 72 h, mean ± SD, three runs) | Molecule | IC50 (NCIH 460) | IC50 (RKOP 27)
1.85 ± 0.321 µM | 0.896 ± 0.115 µM | 1.34 ± 0.174 µM |  | N#Cc1c(-c2ccc(Cl)cc2)cc(-c2cccc3ccccc23)nc1Cl [6a, 2-Chloro-4-(4-chlorophenyl)-6-(naphthalen-1-yl)nicotinonitrile] | 0.689 ± 0.098 µM | 0.512 ± 0.032 µM
1.37 ± 0.215 µM | 0.795 ± 0.096 µM | 2.55 ± 0.374 µM |  | N#Cc1c(-c2cccs2)cc(-c2cccc3ccccc23)nc1Cl [6b, 2-Chloro-6-(naphthalen-1-yl)-4-(thiophen-2-yl)nicotinonitrile] | 0.728 ± 0.088 µM | 0.695 ± 0.056 µM
1.24 ± 0.196 µM | 1.02 ± 0.136 µM | 1.63 ± 0.298 µM |  | N#Cc1c(-c2ccc(Cl)cc2)cc(-c2cccc3ccccc23)[nH]c1=S [7a, 4-(4-Chlorophenyl)-6-(naphthalen-1-yl)-2-thioxo-1,2-dihydropyridine-3-carbonitrile] | 0.764 ± 0.102 µM | 0.596 ± 0.096 µM
1.13 ± 0.137 µM | 1.37 ± 0.213 µM | 1.57 ± 0.321 µM |  | N#Cc1c(-c2cccs2)cc(-c2cccc3ccccc23)[nH]c1=S [7b, 6-(Naphthalen-1-yl)-4-(thiophen-2-yl)-2-thioxo-1,2-dihydropyridine-3-carbonitrile] | 0.638 ± 0.138 µM | 0.697 ± 0.072 µM
0.774 ± 0.021 µM | 0.229 ± 0.074 µM | 0.544 ± 0.074 µM |  | CCCCCCCCN(c1nc(-c2cccc3ccccc23)cc(-c2ccc(Cl)cc2)c1C#N)c1nc(-c2cccc3ccccc23)cc(-c2ccc(Cl)cc2)c1C#N [8a, 2,2′-(Octylazanediyl)bis(4-(4-chlorophenyl)-6-(naphthalen-1-yl)nicotinonitrile)] | 0.048 ± 0.0074 µM | 0.04 ± 0.0021 µM
1.26 ± 0.168 µM | 1.04 ± 0.326 µM | 1.37 ± 0.284 µM |  | CCCCCCCCN(c1nc(-c2cccc3ccccc23)cc(-c2cccs2)c1C#N)c1nc(-c2cccc3ccccc23)cc(-c2cccs2)c1C#N [8b, 2,2′-(Octylazanediyl)bis(6-(naphthalen-1-yl)-4-(thiophen-2-yl)nicotinonitrile)] | 0.468 ± 0.069 µM | 0.486 ± 0.049 µM
1.79 ± 0.236 µM | 1.16 ± 0.206 µM | 1.81 ± 0.369 µM |  | N#Cc1c(-c2ccc(Cl)cc2)cc(-c2cccc3ccccc23)nc1NCCN [10a, 2-((2-Aminoethyl)amino)-4-(4-chlorophenyl)-6-(naphthalen-1-yl)nicotinonitrile] | 0.896 ± 0.078 µM | 0.596 ± 0.059 µM
0.669 ± 0.026 µM | 0.211 ± 0.069 µM | 0.642 ± 0.069 µM |  | N#Cc1c(-c2cccs2)cc(-c2cccc3ccccc23)nc1NCCN [10b, 2-((2-Aminoethyl)amino)-6-(naphthalen-1-yl)-4-(thiophen-2-yl)nicotinonitrile] | 0.046 ± 0.0069 µM | 0.046 ± 0.0026 µM
0.572 ± 0.036 µM | 0.255 ± 0.072 µM | 0.458 ± 0.072 µM |  | N#Cc1c(-c2ccc(Cl)cc2)cc(-c2cccc3ccccc23)nc1NN [11a, 4-(4-Chlorophenyl)-2-hydrazinyl-6-(naphthalen-1-yl)nicotinonitrile] | 0.044 ± 0.0072 µM | 0.055 ± 0.0036 µM
1.3 ± 0.106 µM | 1.27 ± 0.227 µM | 1.59 ± 0.215 µM |  | N#Cc1c(-c2cccs2)cc(-c2cccc3ccccc23)nc1NN [11b, 2-Hydrazinyl-6-(naphthalen-1-yl)-4-(thiophen-2-yl)nicotinonitrile] | 0.478 ± 0.096 µM | 0.846 ± 0.096 µM
0.51 ± 0.041 µM | 0.185 ± 0.051 µM | 0.581 ± 0.051 µM |  | Cc1nnc2c(C#N)c(-c3ccc(Cl)cc3)cc(-c3cccc4ccccc34)n12 [12a, 7-(4-Chlorophenyl)-3-methyl-5-(naphthalen-1-yl)-[1,2,4]triazolo[4,3-a]pyridine-8-carbonitrile] | 0.033 ± 0.0051 µM | 0.048 ± 0.0041 µM
1.37 ± 0.389 µM | 1.44 ± 0.108 µM | 1.47 ± 0.151 µM |  | Cc1nnc2c(C#N)c(-c3cccs3)cc(-c3cccc4ccccc34)n12 [12b, 3-Methyl-5-(naphthalen-1-yl)-7-(thiophen-2-yl)-[1,2,4]triazolo[4,3-a]pyridine-8-carbonitrile] | 0.648 ± 0.076 µM | 0.869 ± 0.087 µM
1.5 ± 0.218 µM | 1.27 ± 0.103 µM | 1.69 ± 0.089 µM |  | Cc1cc(=O)[nH]n1-c1nc(-c2cccc3ccccc23)cc(-c2ccc(Cl)cc2)c1C#N [13a, 4-(4-Chlorophenyl)-2-(5-methyl-3-oxo-2,3-dihydro-1H-pyrazol-1-yl)-6-(naphthalen-1-yl)nicotinonitrile] | 0.765 ± 0.089 µM | 0.879 ± 0.068 µM
1.36 ± 0.182 µM | 1.36 ± 0.139 µM | 1.76 ± 0.068 µM |  | Cc1cc(=O)[nH]n1-c1nc(-c2cccc3ccccc23)cc(-c2cccs2)c1C#N [13b, 2-(5-Methyl-3-oxo-2,3-dihydro-1H-pyrazol-1-yl)-6-(naphthalen-1-yl)-4-(thiophen-2-yl)nicotinonitrile] | 0.869 ± 0.076 µM | 0.698 ± 0.079 µM
1.36 ± 0.098 µM | 1.39 ± 0.11 µM | 0.976 ± 0.125 µM |  | N#Cc1c(-c2cccs2)cc(-c2cccc3ccccc23)nc1NNC(=O)Cc1ccccc1 [14b, N′-(3-Cyano-6-(naphthalen-1-yl)-4-(thiophen-2-yl)pyridin-2-yl)-2-phenylacetohydrazide] | 0.789 ± 0.069 µM | 0.869 ± 0.087 µM

Continued, molecule first:

Molecule | IC50 (SKMEL-28; Homo sapiens, SK-MEL-28, 72 h) | IC50 (HeLa) | IC50 (U937) | IC50 (SKMEL-28; MTT, 72 h, mean ± SD, three runs) | IC50 (NCIH 460) | IC50 (RKOP 27)
N#Cc1c(-c2ccc(Cl)cc2)cc(-c2cccc3ccccc23)[nH]c1=O [4a, 4-(4-Chlorophenyl)-6-(naphthalen-1-yl)-2-oxo-1,2-dihydropyridine-3-carbonitrile] | 0.59 ± 0.015 µM | 0.25 ± 0.019 µM | 0.766 ± 0.019 µM |  | 0.066 ± 0.009 µM | 0.03 ± 0.0015 µM
N#Cc1c(-c2cccs2)cc(-c2cccc3ccccc23)[nH]c1=O [4b, 6-(Naphthalen-1-yl)-2-oxo-4-(thiophen-2-yl)-1,2-dihydropyridine-3-carbonitrile] | 0.669 ± 0.0098 µM | 0.246 ± 0.069 µM | 0.836 ± 0.069 µM |  | 0.058 ± 0.0069 µM | 0.039 ± 0.0098 µM
N#Cc1c(-c2ccc(Cl)cc2)cc(-c2cccc3ccccc23)n(C(=S)Nc2ccccc2)c1=O [5a, 4-(4-Chlorophenyl)-3-cyano-6-(naphthalen-1-yl)-2-oxo-N-phenylpyridine-1(2H)-carbothioamide] | 1.16 ± 0.318 µM | 0.973 ± 0.185 µM | 1.53 ± 0.255 µM |  | 0.518 ± 0.0566 µM | 0.635 ± 0.0458 µM
N#Cc1c(-c2cccs2)cc(-c2cccc3ccccc23)n(C(=S)Nc2ccccc2)c1=O [5b, 3-Cyano-6-(naphthalen-1-yl)-2-oxo-N-phenyl-4-(thiophen-2-yl)pyridine-1(2H)-carbothioamide] | 0.755 ± 0.018 µM | 0.277 ± 0.055 µM | 0.98 ± 0.055 µM |  | 0.032 ± 0.0055 µM | 0.056 ± 0.0032 µM
CCCCCOC(=O)Nc1nc(=O)n([C@@H]2O[C@H](C)[C@@H](O)[C@H]2O)cc1F [capecitabine, reference compound] |  |  |  |  |  | 4.33 ± 0.064 µM
COc1cccc2c1C(=O)c1c(O)c3c(c(O)c1C2=O)C[C@@](O)(C(=O)CO)C[C@@H]3O[C@H]1C[C@H](N)[C@H](O)[C@H](C)O1 [doxorubicin, reference compound] |  |  | 4.45 ± 0.05 µM |  |  | 
Nc1ccn([C@@H]2O[C@H](CO)[C@@H](O)C2(F)F)c(=O)n1 [gemcitabine, reference compound] |  |  |  |  | 2.13 ± 0.05 µM | 
aldelseukin [reference compound] |  |  |  | 3.45 ± 0.064 µM |  | 
